Measured values reported in ChEMBL document CHEMBL1156681, “Synthesis, anti-bacterial, anti-asthmatic and anti-diabetic activities of novel N-substituted-2-(4-phenylethynyl-phenyl)-1H-benzimidazoles and N-substituted 2[4-(4,4-dimethyl-thiochroman-6-yl-ethynyl)-phenyl)-1H-benzimidazoles” (2008).
≈ marks a conversion by molar mass, not a printed value. Calls of active or inactive are those of the source. The rule behind the calls is not given here.

Key:
[1] = target: T1, Phosphodiesterase 4 (Homo sapiens) (UniProt P27815+Q08499+Q07343+Q08493); details: 0.075 uM
[2] = target: T2, Tyrosine-protein phosphatase non-receptor type 1 (Homo sapiens) (UniProt P18031); assay: Inhibition of human recombinant PTP1B at 0.3 uM after 30 mins relative to control
T2 sequence (whole entry): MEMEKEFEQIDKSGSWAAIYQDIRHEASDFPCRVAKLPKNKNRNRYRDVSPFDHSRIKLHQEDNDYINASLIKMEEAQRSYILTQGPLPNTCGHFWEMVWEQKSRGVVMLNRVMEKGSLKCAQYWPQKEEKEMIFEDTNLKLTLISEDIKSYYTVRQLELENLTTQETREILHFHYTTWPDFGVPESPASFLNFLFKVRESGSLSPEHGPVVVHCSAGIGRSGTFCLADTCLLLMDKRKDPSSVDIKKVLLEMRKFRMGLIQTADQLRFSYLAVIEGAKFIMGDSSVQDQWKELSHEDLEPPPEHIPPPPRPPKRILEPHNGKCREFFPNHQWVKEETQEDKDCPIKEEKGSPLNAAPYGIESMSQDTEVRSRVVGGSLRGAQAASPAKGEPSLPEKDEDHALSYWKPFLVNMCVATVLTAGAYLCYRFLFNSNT
Method in brief: (§1)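 In-house human recombinant PTP-1B (~35 ng) was assayed with p-nitrophenyl phosphate in 25 mM Hepes, 3 mM DTT and 1 mM EDTA, pH 7.4, with DMSO at ≤1%. Absorbance at 405 nm was monitored continuously at 30 °C for 30 min, then NaOH was added and 405 nm read again. Activity was expressed as % of control, and % inhibition as 100 minus activity.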

[3] = target: T2, Tyrosine-protein phosphatase non-receptor type 1 (Homo sapiens); assay: Inhibition of human recombinant PTP1B at 30 uM after 30 mins relative to control
Method in brief: as §1

[4] = tested on: Staphylococcus aureus; assay: Antibacterial activity against Staphylococcus aureus at 0.1 ug/ml after 48 hrs by tube dilution method; assay type: functional, organism-based
Method in brief: (§2)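 Compounds dissolved in DMSO and tested by tube dilution at […]. Tubes were incubated at 37 °C for 48 h. Growth was scored against the DMSO control as poor, medium or confluent (no inhibition). MIC was taken from the dilution series. Cephalexin served as the reference antibacterial and DMSO as the solvent control.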

[5] = tested on: Staphylococcus aureus; assay: Antibacterial activity against Staphylococcus aureus at 1 ug/ml after 48 hrs by tube dilution method; assay type: functional, organism-based
Method in brief: as §2

[6] = tested on: Staphylococcus aureus; assay: Antibacterial activity against Staphylococcus aureus at 10 ug/ml after 48 hrs by tube dilution method; assay type: functional, organism-based
Method in brief: as §2

[7] = tested on: Staphylococcus aureus; assay: Antibacterial activity against Staphylococcus aureus at 100 ug/ml after 48 hrs by tube dilution method; assay type: functional, organism-based
Method in brief: as §2

[8] = tested on: Staphylococcus aureus; assay: Antibacterial activity against Staphylococcus aureus at 500 ug/ml after 48 hrs by tube dilution method; assay type: functional, organism-based
Method in brief: as §2

[9] = tested on: Staphylococcus aureus; assay: Antibacterial activity against Staphylococcus aureus after 48 hrs by tube dilution method; assay type: functional
Method in brief: as §2

[10] = tested on: Salmonella typhimurium; assay: Antibacterial activity against Salmonella Typhimurium at 0.1 ug/ml after 48 hrs by tube dilution method; assay type: functional, organism-based; details: Salmonella enterica subsp. enterica serovar Typhimurium
Method in brief: as §2

[11] = tested on: Salmonella typhimurium; assay: Antibacterial activity against Salmonella Typhimurium at 1 ug/ml after 48 hrs by tube dilution method; assay type: functional, organism-based; details: Salmonella enterica subsp. enterica serovar Typhimurium
Method in brief: as §2

[12] = tested on: Salmonella typhimurium; assay: Antibacterial activity against Salmonella Typhimurium at 10 ug/ml after 48 hrs by tube dilution method; assay type: functional, organism-based; details: Salmonella enterica subsp. enterica serovar Typhimurium
Method in brief: as §2

[13] = tested on: Salmonella typhimurium; assay: Antibacterial activity against Salmonella Typhimurium at 100 ug/ml after 48 hrs by tube dilution method; assay type: functional, organism-based; details: Salmonella enterica subsp. enterica serovar Typhimurium
Method in brief: as §2

[14] = tested on: Salmonella typhimurium; assay: Antibacterial activity against Salmonella Typhimurium at 500 ug/ml after 48 hrs by tube dilution method; assay type: functional, organism-based; details: Salmonella enterica subsp. enterica serovar Typhimurium
Method in brief: as §2

[15] = tested on: Salmonella typhimurium; assay: Antibacterial activity against Salmonella Typhimurium after 48 hrs by tube dilution method; assay type: functional, Salmonella enterica subsp. enterica serovar Typhimurium; details: Salmonella enterica
Method in brief: as §2

[16] = target: T1, Phosphodiesterase 4 (Homo sapiens); assay: Inhibition of human PDE4 at 1 uM after 20 mins; assay type: protein assay
[17] = target: Dipeptidyl peptidase 4 (Homo sapiens) (UniProt P27487); assay: Inhibition of human recombinant DPP4 at 0.3 uM after 30 mins relative to control
Method in brief: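 Recombinant human DPP-IV (10 ng) was run in 25 mM Tris pH 7.4, 140 mM NaCl, 10 mM KCl and 1% BSA with Gly-Pro-AMC substrate. Compounds in DMSO were added, and AMC release was followed kinetically at 30 °C for 30 min (ex 380 / em 460 nm). Percent inhibition was calculated against the solvent-only control.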

[18] = tested on: Staphylococcus aureus; assay: Antibacterial activity against Staphylococcus aureus at 200 ug/ml after 48 hrs by tube dilution method; assay type: functional, organism-based
Method in brief: as §2

[19] = tested on: Salmonella typhimurium; assay: Antibacterial activity against Salmonella Typhimurium at 200 ug/ml after 48 hrs by tube dilution method; assay type: functional, organism-based; details: Salmonella enterica subsp. enterica serovar Typhimurium
Method in brief: as §2

Chain of Dipeptidyl peptidase 4 (Homo sapiens) (P27487 whole entry, looked up): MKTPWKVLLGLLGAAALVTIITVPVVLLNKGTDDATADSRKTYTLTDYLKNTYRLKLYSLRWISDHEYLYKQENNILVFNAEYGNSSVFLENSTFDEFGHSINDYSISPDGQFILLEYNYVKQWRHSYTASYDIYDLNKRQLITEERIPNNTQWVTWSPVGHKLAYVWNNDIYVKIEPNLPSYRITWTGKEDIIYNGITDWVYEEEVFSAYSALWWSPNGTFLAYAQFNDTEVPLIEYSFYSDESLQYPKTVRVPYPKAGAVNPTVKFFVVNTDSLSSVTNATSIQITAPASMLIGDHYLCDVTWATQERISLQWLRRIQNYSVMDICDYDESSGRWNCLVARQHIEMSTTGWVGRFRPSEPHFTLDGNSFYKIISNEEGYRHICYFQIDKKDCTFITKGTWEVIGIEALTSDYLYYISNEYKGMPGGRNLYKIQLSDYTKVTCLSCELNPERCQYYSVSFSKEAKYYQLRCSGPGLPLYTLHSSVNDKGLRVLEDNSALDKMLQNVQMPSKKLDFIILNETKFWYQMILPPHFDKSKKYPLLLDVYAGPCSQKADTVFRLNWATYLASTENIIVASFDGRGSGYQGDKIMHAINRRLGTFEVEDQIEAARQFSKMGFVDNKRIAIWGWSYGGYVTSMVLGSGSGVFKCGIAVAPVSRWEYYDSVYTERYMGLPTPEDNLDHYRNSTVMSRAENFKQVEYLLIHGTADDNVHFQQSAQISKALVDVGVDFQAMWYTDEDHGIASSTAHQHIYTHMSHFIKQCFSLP

SMILES	inhibition [1] [%]	inhibition [2] [%]	inhibition [3] [%]	Activity [4]	Activity [5]	Activity [6]	Activity [7]	Activity [8]	MIC [9] [µg/mL]	Activity [10]	Activity [11]	Activity [12]	Activity [13]	Activity [14]	MIC [15] [µg/mL]	inhibition [16] [%]	inhibition [17] [%]	Activity [18]	Activity [19]
COc1ccc([C@]2(C#N)CC[C@@H](C(=O)O)CC2)cc1OC1CCCC1	45.3	–	–	–	–	–	–	–	–	–	–	–	–	–	–	–	–	–	–
C=C(O)CN(c1ccccc1C(=O)O)C(CCC(=O)N[C@@H](CCSC)C(=O)O)CNC(=O)C(Cc1cccc(CC)c1)NC(C)=O (some centres undefined)	–	49.1	–	–	–	–	–	–	–	–	–	–	–	–	–	–	–	–	–
CC(C)COC(=O)n1c(-c2ccc(C#Cc3ccccc3)cc2)nc2ccccc21	–	–	17.4	inactive	inactive	inactive	inactive	Active	500 (≈ 1270 µM)	inactive	inactive	inactive	inactive	Active	500 (≈ 1270 µM)	17.2	0	–	–
CCCCOC(=O)n1c(-c2ccc(C#Cc3ccccc3)cc2)nc2ccccc21	–	–	5.84	inactive	inactive	inactive	inactive	Active	500 (≈ 1270 µM)	inactive	inactive	inactive	inactive	Active	500 (≈ 1270 µM)	16.2	0	–	–
CC1=C(C(=O)O)N2C(=O)[C@@H](NC(=O)[C@H](N)c3ccccc3)[C@H]2SC1 [CEPHALEXIN ANHYDROUS]	–	–	–	inactive	inactive	Active	Active	Active	10 (≈ 28.8 µM)	inactive	inactive	–	–	Active	200 (≈ 576 µM)	–	–	Active	Active
CCn1c(-c2ccc(C#Cc3ccccc3)cc2)nc2ccccc21	–	–	2.2	inactive	inactive	inactive	inactive	Active	500 (≈ 1550 µM)	inactive	inactive	inactive	inactive	Active	500 (≈ 1550 µM)	13.5	0	–	–
